{"data": "Experimental data collected from several papers", "target": "Homeodomain-interacting protein kinase 3 (HIPK3, Homo sapiens, UniProt Q9H422)", "read-out": "enzyme activity", "mode": "inhibitor", "note": "Compare with care: the assays were run in different laboratories."}
{"Compound": "CCN(CC)c1ccc(C2=NNC(=O)CC2C)cc1[N+](=O)[O-] (stereo not shown)", "conditions": "10 µM", "remaining activity [%]": 40}
{"Compound": "O=C(O)c1ccc2c(c1)nc(NCCc1cccc(Cl)c1)c1ncncc12", "assay": "radiometric", "conditions": "1 µM", "remaining activity [%]": 38}
{"Compound": "Cc1cnc(NC2CCOCC2)nc1-n1cnc(C(=O)NC(CN)c2cc(F)cc(Cl)c2)c1 (stereo not shown)", "assay": "radiometric", "conditions": "1 µM", "remaining activity [%]": 94}
{"Compound": "CCCOc1ccc(OC)c(F)c1C(=O)c1ccc(C(=O)N[C@@H]2CNC[C@H]2NC(=O)c2ccc3[nH]ncc3c2)cc1", "conditions": "10 µM", "remaining activity [%]": 97}
{"Compound": "Cc1sc(C(=O)NC2COC2)cc1-n1cc(NC(=O)Nc2c(F)cccc2Cl)cn1", "conditions": "10 µM", "remaining activity [%]": 88.5}
{"Compound": "O=C(O)c1ccc2c(c1)nc(Nc1ccc(F)c(Cl)c1)c1ncncc12", "assay": "radiometric", "conditions": "1 µM", "remaining activity [%]": 12}
{"Compound": "CC(C)(C)c1nc(-c2cccc(NS(=O)(=O)c3c(F)cccc3F)c2F)c(-c2ccnc(N)n2)s1", "assay": "radiometric", "conditions": "1 µM", "remaining activity [%]": 99}
{"Compound": "COc1cc(Nc2cnc(C#N)c(O[C@H](C)CN(C)C)n2)ncc1-c1cnn(C)c1", "assay": "radiometric", "conditions": "1 µM", "remaining activity [%]": 96}
{"Compound": "CC(C)(C)c1nc2c(s1)c1nc(N)ncc1c1ccc(NS(=O)(=O)c3c(F)cccc3F)c(F)c12", "assay": "radiometric", "conditions": "1 µM", "remaining activity [%]": 96}
{"Compound": "O=C(Nc1cnn(-c2csc(C(=O)NC3COC3)c2)c1)Nc1ccccc1Cl", "conditions": "5 µM", "remaining activity [%]": 97.6}
{"Compound": "O=C(O)c1ccc2c(c1)nc(NCc1ccccc1)c1ncncc12", "assay": "radiometric", "conditions": "1 µM", "remaining activity [%]": 52}
{"Compound": "FC(F)c1nc2ccccc2n1-c1nc(N2CCOCC2)nc(N2CCOCC2)n1", "conditions": "10 µM", "remaining activity [%]": 98}
{"Compound": "O=C(O)c1ccc2c(c1)nc(Nc1ccc3ccccc3c1)c1ccncc12", "assay": "radiometric", "conditions": "1 µM", "remaining activity [%]": 7}
{"Compound": "COc1cc(Cl)c(C(=O)N[C@@H](CN[C@H]2CC[C@@H](N)CC2)Cc2ccc(C#N)cc2)cc1-c1ccc(CN[C@H](C)c2ccc(C)cc2)o1", "conditions": "1 µM", "remaining activity [%]": 96}
{"Compound": "O=C(O)c1ccc2c(c1)nc(Nc1ccc(F)c(Cl)c1)c1ccncc12", "assay": "radiometric", "conditions": "1 µM", "remaining activity [%]": 5}
{"Compound": "Cc1ccc(C(=O)Nc2ccc(CN3CCN(C)CC3)c(C(F)(F)F)c2)cc1C#Cc1cnc2cccnn12", "conditions": "23.5 nM", "remaining activity [%]": 93}
{"Compound": "Oc1cccc(-c2nc(N3CCOCC3)c3oc4ncccc4c3n2)c1", "conditions": "10 µM", "remaining activity [%]": 82}
{"Compound": "O=C(O)c1ccc2c(c1)nc(NCCc1ccccc1)c1ccncc12", "assay": "radiometric", "conditions": "1 µM", "remaining activity [%]": 8}
{"Compound": "CC(C)(O)[C@H]1CC[C@H](Nc2ccc3ncc(-c4cccc(C(F)(F)F)c4)n3n2)CC1", "conditions": "1 µM", "remaining activity [%]": 78.4}
